Test results reported in ChEMBL document CHEMBL4038313, “Expanding the Antiviral Spectrum of 3-Fluoro-2-(phosphonomethoxy)propyl Acyclic Nucleoside Phosphonates: Diamyl Aspartate Amidate Prodrugs” (J Med Chem, 2017).

Key:
[1] = Cytotoxic activity against HEL cells assessed as alteration of cell morphology after 3 days by microscopic method; assay type: cell-based; conditions: human
Procedure, shortened: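 HEL cells with compound; MCC is the lowest concentration giving microscopically detectable alteration of cell morphology.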

[2] = Selectivity index, ratio of CC50 for HepG2.2.15 cells to EC50 for HBV ayw1 infected in human HepG2(2.2.15) cells assessed as reduction in viral replication by measuring extracellular viral DNA copy
Procedure, shortened: (§1)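 HepG2.2.15 cells (two copies of HBV ayw1 genome), 1.5 × 10^4/well in DMEM with 2% FBS and 380 μg/mL G418. After 16–24 h, compound added in triplicate, medium with compound renewed at day 3. Supernatant collected at day 6, Pronase-treated, and extracellular HBV DNA measured by TaqMan qPCR (precore/core) against an HBV DNA standard curve. EC50/EC90 derived; CC50 by MTS uptake.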

[3] = Cytotoxicity against human HepG2.2.15 cells assessed as cell viability by tetrazolium dye uptake assay; assay type: cell-based, HepG2 2.2.15
Procedure, shortened: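 HepG2.2.15 cells (two integrated copies of HBV ayw1 genome) were seeded at 1.5 × 10^4 cells/well in DMEM with 2% FBS, 380 μg/mL G418, glutamine, antibiotics and nonessential amino acids. After 16−24 h, medium with various compound concentrations was added in triplicate and renewed on day 3. After 6 days of treatment, viability was read by MTS uptake and CC50 was calculated.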

[4] = system: Human immunodeficiency virus 1; assay: Antiviral activity against CCR5 tropic HIV1 BaL infected in human TZM-bl cells assessed as inhibition of virus-induced cytopathic effect preincubated with cells for 30 mins followed by viral infection measured after 48 hrs in presence of p-24 HIV-1 Ag by luciferase reporter gene assay; assay type: functional, cell-based; conditions: Human immunodeficiency virus 1, BaL
Procedure, shortened: (§2)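 TZM-bl cells, 1 × 10^4 per well in DMEM with 10% FBS and 10 mM […], incubated 30 min at 37 °C with compound. Then HIV-1 NL4.3 (X4) or BaL (R5) added at 100 pg p24 Ag per well. After 48 h, cells lysed with luciferase substrate. Tat-induced luminescence read after 10 min dark incubation as a measure of replication.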

Human alphaherpesvirus 3 [5] = assay: Antiviral activity against thymidine kinase deficient Varicella-Zoster virus 07-1 infected in HEL cells assessed as inhibition of plaque formation; assay type: functional, cell-based; conditions: Human alphaherpesvirus 3, 07-1, HEL
Procedure, shortened: (§3)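 HEL fibroblast monolayers inoculated with 100 CCID50 HCMV (AD-169, Davis) or 20 PFU VZV (TK+ Oka, TK− 07-1). Adsorbed 1–2 h, inoculum removed, then incubated with compound dilutions. HCMV cytopathicity or VZV plaques scored once untreated infected controls reached completion. EC50 is 50% reduction. SI is CC50/EC50, and the potency ratio is the ratio of EC50s.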

[6] = system: Human immunodeficiency virus 1; assay: Antiviral activity against CXCR4-tropic HIV-1 NL4-3 infected in human TZM-bl cells assessed as inhibition of virus-induced cytopathic effect preincubated with cells for 30 mins followed by viral infection measured after 48 hrs in presence of p-24 HIV-1 Ag by luciferase reporter gene assay; assay type: functional, cell-based; conditions: Human immunodeficiency virus 1, NL4-3, TZM-bl; procedure, shortened: as §2
Human betaherpesvirus 5 [7] = assay: Antiviral activity against Human cytomegalovirus AD169 infected in HEL cells assessed as inhibition of virus-induced cytopathic effect; assay type: functional, cell-based; conditions: Human betaherpesvirus 5, AD169, HEL; procedure, shortened: as §3
Hepatitis B virus = assay: Antiviral activity against HBV ayw1 infected in human HepG2(2.2.15) cells assessed as reduction in viral replication by measuring extracellular viral DNA copy number after 6 days by real-time qPCR method; assay type: functional, cell-based; conditions: ayw1, HepG2 2.2.15, 144 h; procedure, shortened: as §1
[8] = Cytotoxicity against human TZM-bl cells assessed as cell viability by tetrazolium dye assay; assay type: cell-based
[9] = Selectivity index, ratio of CC50 for human TZM-bl cells to EC50 for CXCR4-tropic HIV-1 NL4-3 infected in human TZM-bl cells; assay type: toxicity, cell-based; conditions: read-out: Ratio CC50/EC50
[10] = Stability of the compound in buffer of pH 1 at 2 mg after 6 hrs by 31P NMR spectroscopy; assay type: physicochemical; conditions: pH 1, 6 h
Procedure, shortened: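 2.0 mg compound in 0.2 mL acetone-d6 plus 0.3 mL pH 1 buffer (equal parts 0.2 M HCl and 0.2 M KCl). In situ 31P NMR (202 MHz) at 37 °C, spectra every 30 min over 14 h.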

Human alphaherpesvirus 3 [11] = assay: Antiviral activity against thymidine kinase expressing Varicella-Zoster virus Oka strain assessed as inhibition of plaque formation; assay type: functional; conditions: Human alphaherpesvirus 3, strain Oka vaccine; procedure, shortened: as §3
Human betaherpesvirus 5 [12] = assay: Antiviral activity against HCMV Davis strain infected in HEL cells assessed as inhibition of virus-induced cytopathic effect; assay type: functional, cell-based; conditions: Human betaherpesvirus 5, Davis; procedure, shortened: as §3
[13] = Selectivity index, ratio of CC50 for human TZM-bl cells to EC50 for CCR5 tropic HIV1 BaL infected in human TZM-bl cells; assay type: toxicity, cell-based; conditions: read-out: Ratio CC50/EC50
[14] = Stability of the compound in phosphate buffer of pH 8 at 1 mg after 2 hrs by 31P NMR spectroscopy; assay type: physicochemical; conditions: pH 8, 2 h
Procedure, shortened: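 1 mg compound in 0.2 mL acetone-d6 plus 0.3 mL pH 8 buffer (0.1 M Na2HPO4 adjusted with 0.1 M HCl). In situ 31P NMR (202 MHz) at 37 °C, spectra every 30 min over 14 h.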

Structure (SMILES): CCCCCOC(=O)C[C@H](NP(=O)(CO[C@H](CF)Cn1cc(C)c(=O)[nH]c1=O)Oc1ccccc1)C(=O)OCCCCC (stereo partly specified)
- MCC at 72 h [1]: 159 µM
- Ratio CC50/EC50 [2]: <1
- CC50 [3]: 33.5 µM
- EC50 [4]: > 43.4 µM
- EC50 (Human alphaherpesvirus 3 [5]): 23.1 µM
- EC50 [6]: > 43.4 µM
- EC50 (Human betaherpesvirus 5 [7]): > 31.9 µM
- EC50 (Hepatitis B virus): 42.4 µM
- EC90 (Hepatitis B virus): > 100 µM
- CC50 [8]: 43.4 µM
- selectivity ratio [9]: < 1
- Stability [10]: Unstable
- EC50 (Human alphaherpesvirus 3 [11]): 19.7 µM
- EC50 (Human betaherpesvirus 5 [12]): > 31.9 µM
- selectivity ratio [13]: < 1
- Stability [14]: Unstable
